MT1-MMP act inh: inhibitors of human MT1-MMP activation. HT1080 RFP-PRO-GFP cells, GFP/RFP ratio fluorescence, overnight; percent of plate control window, DMSO zero. AID 651647. P50281. actives 0.061% (n = 360,000). GFP/RFP ratio change, % at 20 µM;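 active means GFP/RFP ratio change of at least 30% with cell ATP level not reduced by more than half and red fluorescence within 50% of control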
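Assay system: RFP-PRO-GFP reporter HT1080 cells; read-out basis: GFP/RFP fluorescence ratio; benchmarks: DMSO wells and RFP-L50D-GFP cells; doses: 20 µM single dose, 1% DMSO; schedule: overnight cell settling, then overnight compound exposure, 37 °C, 5% CO2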
Arrestin-AP2 inh: blocks beta-arrestin peptide binding to AP2 adaptin; inhibition, % at 10 µM; actives 0.31% (n = 340,000); FITC-arrestin peptide / GST-AP2 beads, flow cytometry; AP2 beta2 appendage carries R879A mutation;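 active means inhibition above a set limit, near 3 SD of compounds lacking own fluorescence, cut at about 54% in these data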
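Material – GST-tagged AP2 beta2-adaptin appendage (R879A) on 4 µm glutathione beads · Probe or stimulus – fluorescein-tagged arrestin peptide at 50 nM final · Timing – 12 min plus 1 h, RT · Detection – bead flow cytometry, FITC channel · Read-out basis – inhibition as reduced fluorescein signal on beads, percent · Medium – PBS plus Tween 20 (0.05%) and BSA (0.1%)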
Rin1-Abl PPI inh: blocks binding of human Rin1 to Abl. inhibition, % at 7.35 µM. actives 0.4% (n = 360,000). P00519+Q13671. TR-FRET Rin1/Abl binding, biochemical; in the data active means inhibition above about 5%, passing the limit was not always enough
SKN-1 inh: blocks SKN-1 activity in C. elegans; inhibition, % at 21.8 µM; actives 0.49% (n = 360,000); C. elegans VP596 Pgst-4::GFP/RFP ratio, acrylamide-induced, 24 h;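 active means interference check ratio from 0.5 to 1.5 plus GFP to RFP signal ratio inhibition reaching or exceeding a fixed threshold, cut at about 30% in these data, passing the limit was not always enough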
Tb MetRS inh: blocks T. brucei methionyl-tRNA synthetase activity; purified T. brucei MetRS, ATP depletion, Kinase-Glo luminescence; inhibition, % at 11.9 µM; actives 0.4% (n = 360,000);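 active means inhibition above a per-plate cutoff of the control wells' mean inhibition plus 3 SD, cut at about 5.5% in these data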
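System: purified T. brucei MetRS enzyme / Detection: Kinase-Glo luciferase luminescence reporting remaining unconsumed ATP / Medium: HEPES buffer with MgCl2, KCl, DTT, spermine, BSA, pyrophosphatase / Replication: singlicate, one well per compound / Evaluation: percent inhibition relative to median high and low control wells / Schedule: 2 h aminoacylation at 25 °C after 15 min preincubation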
Rin1 Abl conf: Rin1-Abl interaction inhibition confirmation; actives 49% (n = 1,300); shares compounds with Rin1-Abl PPI inh; TR-FRET Rin1-Abl binding, purified proteins; inhibition, % at 7.35 µM
GFP quench: GFP fluorescence interference artifact; shares compounds with Rin1-Abl PPI inh; inhibitors/quenchers counterscreen; inhibition, % at 6.75 µM; actives 8.5% (n = 1,300); AID 602125;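 further: ABL1-eGFP fusion protein alone without its partner RIN1-SBP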
GFP quench DR: GFP fluorescence interference dose response. shares compounds with Rin1-Abl PPI inh. GFP fluorescence interference/quenching counterscreen. IC50, µM. 230 tested, under 10 active; call rule not given here;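 further: ABL1-eGFP fusion protein alone without its RIN1 binding partner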
Each line names hits and unclear results; the compound was inactive in the other large screens (follow-up assays come after a bar, where shown). Sampled rows, rich in hits. Any-hit rate of the full collection: about 1.6%. Unless noted, no stated cut-off is given here; in the data, active means inhibition above about 6.5%; inactive means the rest.

COC(=O)CCSCc1cn2cc(Cl)ccc2n1	Rin1-Abl PPI inh 39 | Rin1 Abl conf 44 | GFP quench inactive | GFP quench DR inactive
CC(C(=O)O)N1C(=O)/C(=C/C=C/c2ccco2)SC1=S (stereo not given)	Rin1-Abl PPI inh 13 | Rin1 Abl conf 9.7 | GFP quench 20
Cc1cccc(NS(=O)(=O)c2ccc3[nH]c(=O)oc3c2)c1C	none
CCCCCC(=O)N1C[C@@H](n2cc(COC(=O)c3ccccc3)nn2)[C@H](O)C[C@@H]1c1ccc(C)cc1	none (no result: Arrestin-AP2 inh)
O=C(c1ccc2ccccc2c1)C1CCCN(C(=O)c2cccnc2)C1 (stereo not given)	Rin1-Abl PPI inh 6.9 | Rin1 Abl conf inactive | GFP quench inactive
c1ccc(C(c2ccccn2)c2ccccn2)cc1	Rin1-Abl PPI inh 6.5 | Rin1 Abl conf 7.3 | GFP quench inactive
CN1C(=O)C(Cl)(Cl)C(=O)c2ccccc21	Rin1-Abl PPI inh 18 | Rin1 Abl conf 11 | GFP quench inactive
O=C(CCCOc1ccccc1)N1CCN(S(=O)(=O)c2ccc(Cl)cc2)CC1	none
Cc1ccc2sc(NC(=O)c3ccc(N4C(=O)CCC4=O)cc3)nc2c1C	none
COc1cccc(N(CC(=O)NCC2CCCO2)C(=O)CNS(=O)(=O)c2ccccc2)c1 (stereo not given)	Rin1-Abl PPI inh 9.8 | Rin1 Abl conf inactive | GFP quench inactive
COc1ccc(/C=C2/C(=O)N(c3ccccc3)N=C2C)cc1OC	Rin1-Abl PPI inh 18 | Rin1 Abl conf inactive | GFP quench inactive
COc1ccc(NC(=O)C[C@H]2C(=O)N(c3ccccc3)C[C@@H]2Cc2ccccc2)cc1	none (no result: Arrestin-AP2 inh)
CCC1(CC)C(=O)C2=C3C1[C@H](C(=O)OC)C=C(C(=O)OC)C[C@H]3n1c(=O)n(-c3ccccc3)c(=O)n1[C@H]2C (stereo not given in full)	Rin1-Abl PPI inh 24 | Rin1 Abl conf 23 | GFP quench inactive | GFP quench DR inactive
CC(C)(C)c1ccc(NC(=O)C2CCCN(c3cnccn3)C2)cc1 (stereo not given)	none
Cc1ccc(C)c(N2CCN(S(=O)(=O)c3csc(C(N)=O)c3)CC2)c1	none
O=C(Nc1ccc(C(=O)OC[C@@H]2CCCN3CCCC[C@H]23)cc1)c1cccc(Br)c1	Rin1-Abl PPI inh 8.5 | Rin1 Abl conf 10 | GFP quench inactive
CCN(CC)c1cc(-c2ccccc2)ncn1	Rin1-Abl PPI inh 7.6 | Rin1 Abl conf inactive | GFP quench inactive
Nc1cc2nsnc2cc1Br	Rin1-Abl PPI inh 10, Tb MetRS inh 12 | Rin1 Abl conf 26 | GFP quench 9.5
O=C(Nc1ccc(Oc2ccccc2)cc1)C1CCN(c2c3c(nc4ncnn24)CCC3)CC1	Rin1-Abl PPI inh 6.0 | Rin1 Abl conf 12 | GFP quench inactive
CN(C(=O)c1ccccc1)C(=O)c1ccccc1	none (no result: Arrestin-AP2 inh)
CC(C)c1ccc([C@@H]2O[C@H](C)CC3=C2C(=O)OC(C)(C)O3)cc1	none (no result: Arrestin-AP2 inh, Rin1-Abl PPI inh)
CCOc1ccc(CN(C)C(=O)c2ccc(NC(=O)CC3SC(N4CCCC4)=NC3=O)cc2)cc1 (stereo not given)	Rin1-Abl PPI inh 10 | Rin1 Abl conf inactive | GFP quench inactive
Cc1ccccc1NC(=O)Nc1ccc(C(F)(F)F)cc1	Rin1-Abl PPI inh 9.0 | Rin1 Abl conf inactive | GFP quench inactive
CCOc1ccc2nc(NC(=O)C3CCN(C(=O)c4ccco4)CC3)sc2c1	Rin1-Abl PPI inh 8.0 | Rin1 Abl conf inactive | GFP quench inactive
COC(=O)c1oc2ccccc2c1-n1cccc1	none
CCCc1cc(=O)[nH]c(SCC(=O)Nc2nc(-c3ccccc3)cs2)n1	none
CC(C)(C)c1nnc(NS(C)(=O)=O)s1	Rin1-Abl PPI inh 9.9 | Rin1 Abl conf inactive | GFP quench inactive
CCOc1ncccc1C(=O)Nc1cc(S(=O)(=O)N2CCCCCC2)ccc1OC	none
CCCCN(C(=O)Cc1coc2cc(C)c(C)cc12)c1c(N)n(Cc2ccccc2)c(=O)[nH]c1=O	none
O=C(NCc1ccc(Cl)nc1)c1csc([C@@H]2O[C@H](CO)[C@H](O)[C@H](O)[C@H]2O)n1	none (no result: Arrestin-AP2 inh)
COc1ccc(NS(=O)(=O)c2cc(N)ccc2N2CCOCC2)cc1	Rin1-Abl PPI inh 8.3 | Rin1 Abl conf inactive | GFP quench inactive
Oc1c(CN2CCOCC2)cc(CN2CCOCC2)c(O)c1O	Rin1-Abl PPI inh 23 | Rin1 Abl conf 7.0 | GFP quench inactive
COC(=O)[C@@]12C[C@@H](CC(=O)NCCc3ccccc3OC)C(=O)N(CCc3ccc(OC)c(OC)c3)C1=CCC(C)(C)C2	none (no result: Arrestin-AP2 inh, Rin1-Abl PPI inh)
O=C(O)c1ccc2c(c1)C1C=CCC1C(c1ccncc1)N2 (stereo not given)	none
CC1=NN(c2ccccc2)C(=O)/C1=C/c1cccc(C)c1	Rin1-Abl PPI inh 9.4 | Rin1 Abl conf inactive | GFP quench inactive
CN(CCc1ccccc1)C(=O)c1[nH]c(C(F)(F)F)nc1-c1ccccc1	none (no result: Arrestin-AP2 inh)
CC(=O)NCC1(c2ccccc2)CCN(CCCC(=O)c2ccc(F)cc2)CC1	Rin1-Abl PPI inh 14 (no result: Arrestin-AP2 inh) | Rin1 Abl conf 15 | GFP quench inactive
O=C(CSc1nc2ccccc2c(=O)[nH]1)Nc1ccc(S(=O)(=O)N2CCCC2)cc1	Rin1-Abl PPI inh 8.9 | Rin1 Abl conf inactive | GFP quench inactive
O=C(CSc1nnc2ccccn12)NNC(=O)c1ccccc1F	none
Cn1c(CCNC(=O)c2ccco2)nc2cc(NS(=O)(=O)c3ccc(Cl)cc3)ccc21	Rin1-Abl PPI inh 5.7 | Rin1 Abl conf inactive | GFP quench inactive
Cc1cc(S(=O)(=O)N2c3ccc(F)cc3CCC2C)ccc1-n1cnnn1 (stereo not given)	none
CN(C(=O)c1cccc(NC(=O)Cc2cccc(NC(=O)C3CCCN(C(=O)C4CCCCC4)C3)c2)c1)C1CCC1 (stereo not given)	none
COc1ccc(CCNC(=O)CSc2nc3[nH]ncc3c(=O)n2-c2ccccc2Br)cc1OC	Rin1-Abl PPI inh 8.2 | Rin1 Abl conf 8.6 | GFP quench inactive
CC1CCN(C(=O)c2ccc(N3CCOCC3)c([N+](=O)[O-])c2)CC1	Rin1-Abl PPI inh 8.9 | Rin1 Abl conf inactive | GFP quench inactive
COc1ccc(S(=O)(=O)N2CCCCC2c2cc(C(=O)NCc3cccnc3)no2)cc1 (stereo not given)	none (no result: Arrestin-AP2 inh)
COC(=O)c1ccccc1NC(=O)CSc1nnc(-c2ccncc2)o1	Rin1-Abl PPI inh 16.0 | Rin1 Abl conf 16.1 | GFP quench inactive
CCCCOc1ccc(C(C)NC(=O)CCS(=O)(=O)Cc2ccc(C)cc2)cc1 (stereo not given)	Rin1-Abl PPI inh 4.4 | Rin1 Abl conf inactive | GFP quench inactive

Compound activity deposited in PubChem BioAssay by several laboratories.
